Laboratory results reported in ChEMBL document CHEMBL1147128, “Development of molecular probes for second-site screening and design of protein tyrosine phosphatase inhibitors” (J Med Chem, 2007).

What was measured:
[1] = target: T1, Tyrosine-protein phosphatase non-receptor type 2 (Homo sapiens, UniProt P17706); assay: Inhibition of TCPTP
T1 sequence (P17706 whole entry): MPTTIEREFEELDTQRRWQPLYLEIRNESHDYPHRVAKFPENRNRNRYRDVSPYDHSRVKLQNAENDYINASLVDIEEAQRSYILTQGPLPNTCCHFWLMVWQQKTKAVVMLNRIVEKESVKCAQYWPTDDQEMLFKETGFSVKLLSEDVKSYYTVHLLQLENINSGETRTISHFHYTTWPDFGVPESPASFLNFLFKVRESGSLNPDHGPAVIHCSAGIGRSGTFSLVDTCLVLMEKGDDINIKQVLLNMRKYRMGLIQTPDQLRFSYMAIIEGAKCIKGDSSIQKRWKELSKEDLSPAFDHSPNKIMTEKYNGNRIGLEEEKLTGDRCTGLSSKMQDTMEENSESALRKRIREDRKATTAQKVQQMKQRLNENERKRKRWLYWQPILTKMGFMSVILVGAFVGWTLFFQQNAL
Outline: (§1)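 Hydrolysis of pNPP at its Km (1 mM) was measured at 30°C in 0.15 M Bis-Tris pH 6.0, ionic strength 150 mM with NaCl, 1.0 mM DTT, 5% DMSO final. Enzyme and compound (0.0128–1000 μM, 5-fold steps) were preincubated 10 min at room temperature, then reacted 20 min. The reaction was quenched with 1 M NaOH and read at 405 nm, with the no-enzyme background subtracted. IC50 came from the fit Vi/V0 = IC50/(IC50+[I]).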

[2] = target: T2, Receptor-type tyrosine-protein phosphatase C (Homo sapiens, UniProt P08575); assay: Inhibition of CD45; outline: as §1
T2 sequence (P08575 whole entry): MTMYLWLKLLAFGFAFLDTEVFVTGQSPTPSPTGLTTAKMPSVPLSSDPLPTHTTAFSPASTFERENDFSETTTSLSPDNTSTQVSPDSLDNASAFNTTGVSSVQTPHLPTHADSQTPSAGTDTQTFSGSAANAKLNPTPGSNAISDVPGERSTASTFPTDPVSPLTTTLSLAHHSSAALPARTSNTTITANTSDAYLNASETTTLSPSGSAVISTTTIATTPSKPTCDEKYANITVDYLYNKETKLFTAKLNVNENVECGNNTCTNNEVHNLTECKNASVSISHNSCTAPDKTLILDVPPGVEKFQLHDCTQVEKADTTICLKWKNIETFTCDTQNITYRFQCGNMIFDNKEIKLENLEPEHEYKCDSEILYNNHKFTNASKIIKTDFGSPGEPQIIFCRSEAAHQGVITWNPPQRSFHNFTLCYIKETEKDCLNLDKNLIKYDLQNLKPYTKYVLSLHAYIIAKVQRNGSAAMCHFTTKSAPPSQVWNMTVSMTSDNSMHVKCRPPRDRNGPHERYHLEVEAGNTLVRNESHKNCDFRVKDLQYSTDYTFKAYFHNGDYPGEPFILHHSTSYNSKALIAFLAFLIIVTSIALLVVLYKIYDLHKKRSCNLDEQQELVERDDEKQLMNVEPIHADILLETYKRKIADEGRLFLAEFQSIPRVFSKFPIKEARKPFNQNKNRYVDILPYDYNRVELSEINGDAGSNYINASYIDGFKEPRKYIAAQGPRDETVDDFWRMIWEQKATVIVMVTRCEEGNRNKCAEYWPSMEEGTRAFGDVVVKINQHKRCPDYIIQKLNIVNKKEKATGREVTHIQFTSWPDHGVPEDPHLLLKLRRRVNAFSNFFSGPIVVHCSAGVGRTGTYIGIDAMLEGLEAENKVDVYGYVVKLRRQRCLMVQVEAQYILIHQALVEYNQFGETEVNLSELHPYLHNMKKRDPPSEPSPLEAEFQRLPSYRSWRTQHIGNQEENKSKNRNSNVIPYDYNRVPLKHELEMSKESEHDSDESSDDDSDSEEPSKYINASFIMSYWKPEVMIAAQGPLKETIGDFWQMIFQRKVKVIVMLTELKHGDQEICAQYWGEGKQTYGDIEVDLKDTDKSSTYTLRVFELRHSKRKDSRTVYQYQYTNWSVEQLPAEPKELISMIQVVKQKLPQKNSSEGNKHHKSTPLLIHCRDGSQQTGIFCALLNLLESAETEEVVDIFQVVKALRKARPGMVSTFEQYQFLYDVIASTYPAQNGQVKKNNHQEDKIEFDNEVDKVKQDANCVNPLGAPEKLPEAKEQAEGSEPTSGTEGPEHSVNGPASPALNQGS

[3] = Inhibition of Yersinia pestis YopH expressed in Escherichia coli
Outline: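 GST-YopH was purified on glutathione-Sepharose and dialysed into 30 mM Tris, 150 mM NaCl, then with 1 mM DTT. Assayed with pNPP at Km (1 mM), 30°C, 0.15 M Bis-Tris pH 6.0, 1.0 mM DTT, 5% DMSO final. Compound (0.0128–1000 μM) was preincubated 10 min at RT, then reacted 20 min. NaOH quench, A405 with the no-enzyme blank subtracted, IC50 by the hyperbolic fit.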

[4] = target: Dual specificity protein phosphatase 3 (Homo sapiens, UniProt P51452); assay: Inhibition of VHR
Outline: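 VHR was assayed with pNPP at its Km of 1.5 mM, at 30°C in 0.15 M Bis-Tris pH 6.0 (150 mM ionic strength, NaCl), 1.0 mM DTT, 5% DMSO final. Eight compound concentrations from 0.0128 to 1000 μM were preincubated 10 min at RT, then reacted 20 min. NaOH quench, read at 405 nm with the enzyme-free blank corrected. IC50 from Vi/V0 = IC50/(IC50+[I]).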

[5] = target: T3, Tyrosine-protein phosphatase non-receptor type 7 (Homo sapiens, UniProt P35236); assay: Inhibition of HePTP
T3 sequence (P35236 whole entry): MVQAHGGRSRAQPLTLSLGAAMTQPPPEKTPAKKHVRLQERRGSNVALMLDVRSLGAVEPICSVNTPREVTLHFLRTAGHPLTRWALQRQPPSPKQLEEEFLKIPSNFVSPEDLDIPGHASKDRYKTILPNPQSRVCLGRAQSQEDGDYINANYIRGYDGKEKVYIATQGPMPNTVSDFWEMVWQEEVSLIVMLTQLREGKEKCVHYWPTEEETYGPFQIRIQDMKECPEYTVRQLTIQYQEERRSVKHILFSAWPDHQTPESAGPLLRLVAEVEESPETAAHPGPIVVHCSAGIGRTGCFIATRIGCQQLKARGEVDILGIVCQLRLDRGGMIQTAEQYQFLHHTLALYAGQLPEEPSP
Outline: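 pNPP was held at its Km of 2.5 mM for HePTP. Assay at 30°C in 0.15 M Bis-Tris pH 6.0 (ionic strength 150 mM, NaCl), 1.0 mM DTT, 5% DMSO final. Compound (0.0128–1000 μM) and enzyme were preincubated 10 min at RT, then reacted 20 min with substrate. NaOH quench, A405 minus the no-enzyme blank. IC50 fit to Vi/V0 = IC50/(IC50+[I]).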

[6] = target: T4, Tyrosine-protein phosphatase non-receptor type 1 (Homo sapiens, UniProt P18031); assay: Inhibition of PTP1B; outline: as §1
T4 sequence (P18031 whole entry): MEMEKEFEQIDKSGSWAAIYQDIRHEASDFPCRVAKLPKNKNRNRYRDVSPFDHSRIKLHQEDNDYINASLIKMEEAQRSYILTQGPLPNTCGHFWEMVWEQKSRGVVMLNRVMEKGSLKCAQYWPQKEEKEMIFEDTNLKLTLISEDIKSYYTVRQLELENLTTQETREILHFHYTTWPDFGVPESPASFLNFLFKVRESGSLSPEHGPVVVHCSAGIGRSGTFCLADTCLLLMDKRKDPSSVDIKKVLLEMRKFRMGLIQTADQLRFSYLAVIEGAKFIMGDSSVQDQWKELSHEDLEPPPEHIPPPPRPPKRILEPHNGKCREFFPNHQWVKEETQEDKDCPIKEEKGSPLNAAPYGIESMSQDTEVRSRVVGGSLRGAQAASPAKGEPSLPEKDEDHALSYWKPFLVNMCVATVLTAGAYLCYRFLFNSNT

Dual specificity protein phosphatase 3, sequence (P51452 whole entry): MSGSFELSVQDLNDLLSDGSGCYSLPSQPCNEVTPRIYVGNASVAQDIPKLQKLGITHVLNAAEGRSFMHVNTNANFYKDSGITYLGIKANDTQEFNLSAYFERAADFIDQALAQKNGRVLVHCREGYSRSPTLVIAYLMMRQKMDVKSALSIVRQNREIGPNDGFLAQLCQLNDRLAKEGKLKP

Compound: CC1(C)CC(NC(=O)/C=C/c2ccc(-c3ccc(O)c(C(=O)O)c3)o2)CC(C)(C)N1[O]
- IC50 [1]: 14 µM
- IC50 [2]: 14 µM
- IC50 [3]: 3 µM
- IC50 [4]: 12 µM
- IC50 [5]: 7.5 µM
- IC50 [6]: 24 µM

Compound: COC(=O)c1cc(-c2ccc(CNC3CC(C)(C)N([O])C(C)(C)C3)o2)ccc1O
- IC50 [1]: > 1000 µM
- IC50 [2]: > 1000 µM
- IC50 [3]: > 1000 µM
- IC50 [4]: 850 µM
- IC50 [5]: > 1000 µM
- IC50 [6]: > 1000 µM

Compound: COC(=O)c1cc(NC(=O)CCCC(=O)NC2CC(C)(C)N([O])C(C)(C)C2)ccc1O
- IC50 [1]: > 1000 µM
- IC50 [2]: > 1000 µM
- IC50 [3]: > 1000 µM
- IC50 [4]: > 1000 µM
- IC50 [5]: > 1000 µM
- IC50 [6]: > 1000 µM

Compound: CC1(C)CC(NC(=O)/C=C/c2ccc(-c3cccc([N+](=O)[O-])c3)o2)CC(C)(C)N1[O]
- IC50 [1]: 260 µM
- IC50 [2]: > 1000 µM
- IC50 [3]: 46 µM
- IC50 [4]: 200 µM
- IC50 [5]: 211 µM
- IC50 [6]: 1000 µM

Compound: CC1(C)CC(NC(=O)/C=C/c2ccc(-c3ccc([N+](=O)[O-])cc3)o2)CC(C)(C)N1[O]
- IC50 [1]: > 1000 µM
- IC50 [2]: > 1000 µM
- IC50 [3]: 47 µM
- IC50 [4]: 1000 µM
- IC50 [5]: > 1000 µM
- IC50 [6]: > 1000 µM

Compound: CC1(C)CC(NCc2ccc(-c3ccc(O)c(C(=O)O)c3)o2)CC(C)(C)N1[O]
- IC50 [1]: 685 µM
- IC50 [2]: > 1000 µM
- IC50 [3]: 50 µM
- IC50 [4]: 241 µM
- IC50 [5]: > 1000 µM
- IC50 [6]: > 1000 µM

Compound: CC1(C)CC(NC(=O)CCCC(=O)Nc2ccc(O)c(C(=O)O)c2)CC(C)(C)N1[O]
- IC50 [1]: > 1000 µM
- IC50 [2]: > 1000 µM
- IC50 [3]: 336 µM
- IC50 [4]: 1000 µM
- IC50 [5]: > 1000 µM
- IC50 [6]: > 1000 µM
